Screening results from PubChem.
UBC13 polyUb – inhibitors of human UBC13 polyubiquitin chain formation. P61088. TR-FRET. inhibition, % at 20 µM. 330,000 compounds, 0.47% hits. AID 485273; in the data active means inhibition above about 45%, passing the limit was not always enough
Target sequence (P61088 whole entry, looked up): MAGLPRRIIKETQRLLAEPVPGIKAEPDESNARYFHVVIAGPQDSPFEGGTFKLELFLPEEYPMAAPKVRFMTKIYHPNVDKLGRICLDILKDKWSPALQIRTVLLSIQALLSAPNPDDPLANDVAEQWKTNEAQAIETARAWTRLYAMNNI
Rin1-Abl PPI inh – blocks binding of human Rin1 to Abl | P00519+Q13671 | TR-FRET Rin1/Abl binding, biochemical | inhibition, % at 7.35 µM | 360,000 compounds, 0.4% hits | AID 588664; in the data active means inhibition above about 5%, passing the limit was not always enough
ALR inh – blocks human ALR sulfhydryl oxidase activity. 290,000 compounds, 3.8% hits. purified ALR, DTT oxidation, H2O2 HRP-luminol luminescence. P55789. inhibition, % (test concentration not listed);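 active means mean replicate inhibition above about 79%, with every replicate also reaching it, limit read from the data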
RBBP9 inh – inhibitors of human serine hydrolase RBBP9; O75884; recombinant RBBP9, FP-Rh probe fluorescence polarization; inhibition, % at 7.94 µM; 220,000 compounds, 0.2% hits; AID 1515;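 active means inhibition above the campaign mean of all tested compounds plus 3 SD, cut at about 14% in these data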;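 further: plate controls were DMSO wells with RBBP9 for no effect and wells lacking RBBP9 protein for full effect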
Target sequence (O75884 whole entry, looked up): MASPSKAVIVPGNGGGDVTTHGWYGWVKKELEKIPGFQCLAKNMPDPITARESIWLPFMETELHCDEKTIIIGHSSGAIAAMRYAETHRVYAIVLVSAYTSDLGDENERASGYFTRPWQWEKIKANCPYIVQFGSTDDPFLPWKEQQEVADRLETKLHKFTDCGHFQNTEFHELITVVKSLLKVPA
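Test system: recombinant human RBBP9; Timing: 30 min then 45 min, 25 °C; Detection: fluorescence polarization; Control set: RBBP9 with DMSO as uninhibited control, no-protein wells as full inhibition; Compound dosing: one concentration, 7.94 µM nominal, 0.794% DMSO; Probe or stimulus: FP-Rh activity-based probe, 375 nM before mixing.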
PREPL inh – inhibits the human prolyl oligopeptidase-like enzyme. recombinant PREPL, fluorescence polarization activity-based probe. 320,000 compounds, 0.68% hits. inhibition, % at 5.96 µM; in the data active means inhibition above about 43%;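 further: 0% = enzyme with DMSO and 100% = wells lacking enzyme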
SUMO HTRF inh – inhibitors of human SUMOylation (UBC9); P63279; inhibition, % at 35 µM; AID 2006; 290,000 compounds, 0.36% hits; HTRF SUMOylation assay, SAE1/SAE2 + UBC9, in vitro; in the data active means inhibition above about 50%, passing the limit was not always enough
Target sequence (P63279 whole entry, looked up): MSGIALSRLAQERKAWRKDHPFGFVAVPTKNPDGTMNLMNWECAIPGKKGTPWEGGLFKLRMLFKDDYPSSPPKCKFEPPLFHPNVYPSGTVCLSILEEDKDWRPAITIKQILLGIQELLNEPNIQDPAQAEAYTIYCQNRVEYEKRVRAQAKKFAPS
An asterisk follows results filed as active. Compounds with a hit are over-represented: about 4.3% of the library has one in this group of screens.

Screening COc1cccc(NC(=O)c2ccc(-n3cnnn3)cc2)c1 returned UBC13 polyUb 3, Rin1-Abl PPI inh -1, PREPL inh -2 and SUMO HTRF inh -9.
For COc1ccccc1CC(=O)Nc1ccc(S(=O)(=O)N(C)C2CCN(C)CC2)cc1 the results were UBC13 polyUb 7, Rin1-Abl PPI inh 4 and PREPL inh 9.
`O=C(COC(=O)C12CC3CC(CC(Br)(C3)C1)C2)Nc1cccc(S(=O)(=O)N2CCOCC2)c1` gave UBC13 polyUb -3, Rin1-Abl PPI inh 2, ALR inh 6 and PREPL inh -3.
O=C(CSc1nc2ccccc2s1)N1CCOCC1 was read as UBC13 polyUb -11, Rin1-Abl PPI inh -2, ALR inh 97*, RBBP9 inh -8, PREPL inh 1 and SUMO HTRF inh 11.
`C/C(=N\Nc1ccc(C)c(Cl)c1)c1ccncc1` gave UBC13 polyUb -5, Rin1-Abl PPI inh -1, PREPL inh 21 and SUMO HTRF inh -4.
For O=C(CSc1n[nH]c(=O)n1Cc1ccccc1)Nc1ccc(N2CCOCC2)cc1 the results were UBC13 polyUb -2 and Rin1-Abl PPI inh 2.
For COc1ccc(NC2CCCN(C(=O)CCc3cn[nH]c3)C2)cc1 (stereo unspecified) the results were UBC13 polyUb 7, Rin1-Abl PPI inh 4, ALR inh 99*, PREPL inh 13 and SUMO HTRF inh 5.
Fc1ccc(-c2nnn(Cc3ccccc3Cl)n2)cc1 was read as UBC13 polyUb 8, Rin1-Abl PPI inh 4, ALR inh 0, PREPL inh -8 and SUMO HTRF inh -8.
For COC(=O)c1ccccc1N=Nc1c(N)[nH][nH]c1=O the results were UBC13 polyUb -84, Rin1-Abl PPI inh -10, ALR inh 4, RBBP9 inh -6, PREPL inh -1 and SUMO HTRF inh -22.
Screening COc1ccc(N2CCN(C(CNC(C)=O)c3ccc4c(c3)OCO4)CC2)cc1 (stereo unspecified) returned UBC13 polyUb -10, Rin1-Abl PPI inh 2, ALR inh 88*, PREPL inh 10 and SUMO HTRF inh -5.
For COc1ccc(Oc2ccc(/C=C/C(=O)c3ccc(O)cc3)cc2[N+](=O)[O-])cc1 the results were UBC13 polyUb -17, Rin1-Abl PPI inh -1, ALR inh 96*, RBBP9 inh -17, PREPL inh 0 and SUMO HTRF inh 8.
O=C(NCc1ccc(Cl)cc1)C1CCN(C(=O)c2ccc(Cl)cc2)CC1 was read as UBC13 polyUb -3 and Rin1-Abl PPI inh -2.
COc1ccc(C(=O)C(=NNc2ccccc2)c2ccc(OC)cc2)cc1 was read as Rin1-Abl PPI inh 1.
COc1ccc(CN2CCN(C(=O)C3CCC(CNS(=O)(=O)c4ccccc4)CC3)CC2)c(OC)c1OC (stereo unspecified) was read as UBC13 polyUb 10, Rin1-Abl PPI inh 1, ALR inh -12, RBBP9 inh -14, PREPL inh 11 and SUMO HTRF inh 6.
CCOc1c(C=C(C#N)C#N)c2ccccc2n1CC was read as UBC13 polyUb 2, Rin1-Abl PPI inh -6, ALR inh 99*, RBBP9 inh -1, PREPL inh 13 and SUMO HTRF inh -5.
For CCC(O)CC(C(=O)NNc1ccccc1)C(=O)NNc1ccccc1 (stereo unspecified) the results were UBC13 polyUb 0, Rin1-Abl PPI inh 1, ALR inh 99*, RBBP9 inh 1, PREPL inh 4 and SUMO HTRF inh 5.
`CC(C)COP(=O)(c1ccc(N(C)C)cc1)C(O)c1ccccc1` (stereo unspecified) gave UBC13 polyUb 3, Rin1-Abl PPI inh -1, ALR inh 11, PREPL inh -8 and SUMO HTRF inh 17.
For O=C(/C=C/c1ccccc1)NC(=S)Nc1ccc(N2CCOCC2)cc1 the results were UBC13 polyUb 2, Rin1-Abl PPI inh 2, ALR inh -11, RBBP9 inh -11, PREPL inh 2 and SUMO HTRF inh 21.
O=S(=O)(Nc1ccc(N2CCOCC2)cc1)c1ccccc1 was read as UBC13 polyUb -1, Rin1-Abl PPI inh -1, ALR inh 99*, RBBP9 inh 0, PREPL inh -2 and SUMO HTRF inh 6.
C=CCOc1c(Cl)cc(CNc2ccc3[nH]c(=O)[nH]c3c2)cc1OC was read as UBC13 polyUb -16, Rin1-Abl PPI inh -2, ALR inh 98*, RBBP9 inh -3, PREPL inh 5 and SUMO HTRF inh 65.
Screening Cc1nn(-c2nnc(C)c(=O)[nH]2)c(C)c1SCC(=O)Nc1ccc(F)cc1 returned UBC13 polyUb -15, Rin1-Abl PPI inh -3, ALR inh 99*, RBBP9 inh -5, PREPL inh 8 and SUMO HTRF inh -10.
For COc1ccc(-c2nc(CS(=O)CC(=O)NCCCN3CC(C)CC(C)C3)c(C)o2)cc1OC (stereo unspecified) the results were UBC13 polyUb -8, Rin1-Abl PPI inh 0, ALR inh 98*, RBBP9 inh -4, PREPL inh -17 and SUMO HTRF inh 26.
`O=C(NCCN1CCOCC1)c1ccc2c(c1)N(Cc1ccccc1)CCS2` gave UBC13 polyUb 28, Rin1-Abl PPI inh 2, ALR inh 100*, RBBP9 inh 1, PREPL inh 19 and SUMO HTRF inh 35.
Screening COc1ccc(NC(=O)CN2CCN(c3c(C)cc(C)cc3C)CC2)cc1 returned UBC13 polyUb 3, Rin1-Abl PPI inh -2, ALR inh 1, PREPL inh 15 and SUMO HTRF inh -17.
Screening Cc1cccc(N2CCN(C(=O)c3ccncc3)CC2C)c1 (stereo unspecified) returned UBC13 polyUb -9, Rin1-Abl PPI inh 0, ALR inh 98*, RBBP9 inh -2, PREPL inh 3 and SUMO HTRF inh 22.
`O=[N+]([O-])c1cccc(N=NN(CCO)c2cccc([N+](=O)[O-])c2)c1` gave UBC13 polyUb 5, Rin1-Abl PPI inh 6, ALR inh -2, RBBP9 inh 0, PREPL inh 52* and SUMO HTRF inh 2.
Screening O=C(N/N=C/c1ccc(O)c(O)c1)C1CC1 returned UBC13 polyUb 2, Rin1-Abl PPI inh -4, ALR inh 99* and PREPL inh 7.
`Cc1sc(NC(=O)C2CC(=O)N(Cc3ccco3)C2)nc1-c1ccccc1` (stereo unspecified) gave Rin1-Abl PPI inh 0.
Screening COc1ccc(C(=O)Oc2cc(C)c(CN3CCOCC3)cc2C)cc1OC returned UBC13 polyUb 5, Rin1-Abl PPI inh -5, ALR inh -5, PREPL inh -1 and SUMO HTRF inh 15.
`CC(=O)Nc1ccc(S(=O)(=O)NNc2ccc([N+](=O)[O-])cc2)cc1` gave UBC13 polyUb -8, Rin1-Abl PPI inh -1, ALR inh 98*, PREPL inh 5 and SUMO HTRF inh 7.
`CC(C)Oc1ccc(C(=O)Nc2ccc(N3CCN(C(=O)c4ccco4)CC3)cc2)cc1` gave UBC13 polyUb 4, Rin1-Abl PPI inh -1, ALR inh -3, PREPL inh 8 and SUMO HTRF inh 2.
